Hits are enriched below; roughly 3.5% of the tested compounds scored in any of these assays.
MrgX1 agonist – agonists of human MrgX1 receptor, primary screen, HEK293 cells, Fluo-4 calcium flux; 310,000 tested, 0.44% active; B-score at 10 µM; Mas-related G-protein coupled receptor member X1 (Homo sapiens), Q96LB2; Fluo-4 calcium fluorescence, agonist mode; active compounds read high;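 active = calcium response B-score plate-corrected fluorescence ratio at least 3 library SD, with starting fluorescence B-score inside 5 SD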
Target sequence (Q96LB2 whole entry, looked up): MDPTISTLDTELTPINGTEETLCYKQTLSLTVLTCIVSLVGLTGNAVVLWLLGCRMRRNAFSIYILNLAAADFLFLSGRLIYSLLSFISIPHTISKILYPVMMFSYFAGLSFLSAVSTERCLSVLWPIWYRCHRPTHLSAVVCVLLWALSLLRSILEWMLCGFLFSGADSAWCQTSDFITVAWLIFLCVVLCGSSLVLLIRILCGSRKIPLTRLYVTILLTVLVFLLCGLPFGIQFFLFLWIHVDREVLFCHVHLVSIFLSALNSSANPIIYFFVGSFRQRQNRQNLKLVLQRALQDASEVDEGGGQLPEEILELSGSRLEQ
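Material – MrgX1-expressing HEK293 cells · Input – 15,000 cells seeded per well · Dosing – compound as first of three additions · Times – overnight seeding, then 1 h dark dye loading · Measured by – kinetic Fluo-4 NW fluorescence of intracellular calcium · Read-out – B-scored fluorescence response ratio · Benchmarks – positive and negative control wells on each plate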
MrgX1 PAM – positive allosteric modulators of MrgX1, primary screen, HEK293 cells, Fluo-4 calcium flux; FDSS; active compounds read high; B-score at 10 µM; 310,000 tested, 0.63% active;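 active = plate-corrected calcium response at least 3 library SD above typical, normal starting fluorescence, not activating the receptor alone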;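 also: compound read alongside a low EC10 to EC30 dose of BAM8-22 agonist; peak minus trough fluorescence over baseline measured at the second addition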
RGS4 pot – RGS4 potentiators or activators, primary screen, cell-based, HEK293 M3R inducible RGS4, calcium flux; carbachol calcium flux Fluo4; active compounds read low; B-score at 10 µM; 310,000 tested, 0.92% active;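 active = B-score of the integrated calcium signal more than 4 SD below the library mean, with starting fluorescence not abnormally high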;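 also: negative B-score means reduced calcium response which marks RGS4 activation or potentiation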
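Test system: HEK293 cells with stable M3R and inducible RGS4; also added: carbachol at ECmax as muscarinic agonist stimulus; schedule: dye loading 30 min 37 °C, buffer rest 30 min RT; technique: kinetic calcium fluorescence imaging with Fluo4-AM dye, 2 µM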
MrgX1 antagonist – antagonists of human MrgX1 receptor, primary screen, HEK293 cells, Fluo-4 calcium flux | B-score at 10 µM | 310,000 tested, 1.3% active | Mas-related G-protein coupled receptor member X1 (Homo sapiens), Q96LB2 | BAM8-22 antagonism; active compounds read low;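 active = calcium-response B-score plate-corrected more than 3 library SD below zero, starting fluorescence within 5 deviations, no agonist response on first addition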;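 also: peak minus trough fluorescence over baseline after final BAM8-22 challenge near maximal dose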
RGS4 inh – RGS4 inhibitors, primary screen, cell-based, HEK293 M3R inducible RGS4, calcium flux; Fluo-4 calcium flux; active compounds read high; triggered by carbachol at its EC20; 310,000 tested, 0.45% active; Regulator of G-protein signaling 4 (Homo sapiens), P49798; B-score at 10 µM; AID 463165, 2010;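 active = B-score, a plate-corrected calcium signal, over three deviations above library mean, with baseline fluorescence within five deviations of library mean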;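 also: RGS4 expression induced by doxycycline in cells with stable M3 receptor; B-score is computed from the integrated fluorescence ratio over baseline after carbachol; higher B-score means a larger calcium signal and so more RGS4 inhibition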
Target sequence (P49798 whole entry, looked up): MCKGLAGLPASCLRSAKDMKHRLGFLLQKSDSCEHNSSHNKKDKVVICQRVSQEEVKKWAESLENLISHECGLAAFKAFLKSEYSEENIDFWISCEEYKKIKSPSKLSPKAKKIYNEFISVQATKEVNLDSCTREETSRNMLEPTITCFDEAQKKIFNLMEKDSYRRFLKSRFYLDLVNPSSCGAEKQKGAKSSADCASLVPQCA
An asterisk follows results filed as active.

`N#C/C(=C\c1ccccc1)C(=O)Nc1nncs1` gave MrgX1 agonist inactive, MrgX1 PAM 8*, RGS4 pot inactive, MrgX1 antagonist inactive and RGS4 inh inactive.
Cc1ccc2c(C)c(C(=O)N3CCN(c4ncccn4)CC3)oc2c1C was read as RGS4 pot inactive and RGS4 inh inactive.
For N#CCSc1nnc(-c2ccc3c(c2)OCO3)o1 the results were MrgX1 agonist inactive, MrgX1 PAM inactive, RGS4 pot inactive, MrgX1 antagonist inactive and RGS4 inh inactive.
CC(=O)N(C)c1ccc(NC(=O)Nc2ccc(C)c(C)c2)cc1 was read as MrgX1 agonist inactive, MrgX1 PAM inactive, RGS4 pot -7.4*, MrgX1 antagonist inactive and RGS4 inh inactive.
`O=C(NCC1CCCO1)c1ccc2c(c1)C(=O)N(c1cccc([N+](=O)[O-])c1)C2=O` (stereo not given) gave MrgX1 agonist inactive, MrgX1 PAM inactive, RGS4 pot inactive, MrgX1 antagonist inactive and RGS4 inh inactive.
CCCCn1c2ccc(C)cc2c2nnc(SCCN3CCCCC3)nc21 was read as MrgX1 agonist inactive, MrgX1 PAM inactive, RGS4 pot -12*, MrgX1 antagonist inactive and RGS4 inh inactive.
For Cc1ccc(Nc2ccc(S(=O)(=O)N3CCOCC3)cc2[N+](=O)[O-])cc1C the results were MrgX1 agonist inactive, MrgX1 PAM inactive, RGS4 pot inactive, MrgX1 antagonist -9.2* and RGS4 inh inactive.
Screening COc1cccc(C(=O)N/N=C2\SCC(=O)N2Cc2ccc3c(c2)OCO3)c1 returned MrgX1 agonist inactive, MrgX1 PAM inactive, RGS4 pot inactive, MrgX1 antagonist -5.6* and RGS4 inh inactive.
For CC(=O)Nc1ccc(S(=O)(=O)NCc2nc(-c3ccccc3C)no2)cc1 the results were MrgX1 agonist inactive, MrgX1 PAM inactive, RGS4 pot inactive, MrgX1 antagonist inactive and RGS4 inh inactive.
Screening CN1CCN(CCC(=O)N2c3ccccc3Sc3ccc(C(F)(F)F)cc32)CC1 returned MrgX1 agonist inactive, MrgX1 PAM inactive, RGS4 pot inactive, MrgX1 antagonist -8.2* and RGS4 inh inactive.
Cc1nc2ccccc2c(=O)n1-c1cccc(NC(=O)c2cccs2)c1 was read as MrgX1 agonist inactive, MrgX1 PAM inactive, RGS4 pot inactive, MrgX1 antagonist inactive and RGS4 inh inactive.
For CCc1nnc(NC(=O)CCN2C(=O)/C(=C/c3cc(OC)c(OC)c(OC)c3)SC2=S)s1 the results were MrgX1 agonist inactive, MrgX1 PAM inactive, RGS4 pot inactive, MrgX1 antagonist inactive and RGS4 inh inactive.
CCOc1ccc(NC(=O)CN(C)C(=O)c2cn(-c3ccc(F)cc3)nc2-c2cccc(OC)c2)cc1OCC was read as MrgX1 agonist inactive, MrgX1 PAM inactive, RGS4 pot -7.2*, MrgX1 antagonist inactive and RGS4 inh inactive.
Screening COc1ccccc1N(Cc1cc2cccc(C)c2[nH]c1=O)C(=O)C(C)C returned MrgX1 agonist inactive, MrgX1 PAM inactive, RGS4 pot inactive, MrgX1 antagonist inactive and RGS4 inh inactive.
COc1ccc(NC(=O)Nc2ccc3c(c2)CCC3)cc1 was read as MrgX1 agonist inactive, MrgX1 PAM inactive, RGS4 pot inactive, MrgX1 antagonist inactive and RGS4 inh inactive.
`COc1ccccc1C(=O)NNC1=C(C(=O)C(F)(F)F)CCC1` gave MrgX1 agonist 39*, MrgX1 PAM inactive, RGS4 pot inactive, MrgX1 antagonist inactive and RGS4 inh inactive.
For N#Cc1ccc(C(=O)Nc2nnc(-c3cccs3)o2)cc1 the results were MrgX1 agonist inactive, MrgX1 PAM inactive, RGS4 pot inactive, MrgX1 antagonist inactive and RGS4 inh inactive.
Clc1ccc(CSc2snnc2-c2ccccc2)cc1 was read as MrgX1 agonist inactive, MrgX1 PAM inactive, RGS4 pot -7.2*, MrgX1 antagonist inactive and RGS4 inh inactive.
C/C(=C/CCC(C)C1CCC2(C)C3CCC4C(C)(C)C(=O)CCC4(C)C3=CCC12C)C(=O)O (stereo not given) was read as RGS4 pot -7.8* and RGS4 inh inactive.
For COC(=O)c1sc(NC(=S)NNC(=O)c2c(Br)c(C)nn2C)c(C(=O)OC)c1C the results were MrgX1 agonist inactive, MrgX1 PAM inactive, RGS4 pot inactive, MrgX1 antagonist -5.1* and RGS4 inh inactive.
Screening C[C@H]1[C@H](C)CC[C@]2(C(=O)O)CC[C@]3(C)C(=CC[C@@H]4[C@@]5(C)C[C@@H](O)[C@H](O)C(C)(C)[C@@H]5CC[C@]43C)[C@H]12 returned MrgX1 agonist inactive, MrgX1 PAM inactive, RGS4 pot -7.6*, MrgX1 antagonist inactive and RGS4 inh inactive.
S=C(NCCC(c1ccccc1)c1ccccc1)Nc1cccc(Cl)c1 was read as MrgX1 agonist inactive, MrgX1 PAM inactive, RGS4 pot -7.6*, MrgX1 antagonist inactive and RGS4 inh inactive.
COc1cccc(-c2nc(C(=O)NCC3CCCO3)cc3c2[nH]c2ccccc23)c1 (stereo not given) was read as MrgX1 agonist inactive, MrgX1 PAM inactive, RGS4 pot -7.2*, MrgX1 antagonist inactive and RGS4 inh inactive.
For CC1=[N+](C)N(c2ccccc2)C(=O)C1N=Cc1ccccc1Cl (stereo not given) the results were MrgX1 agonist inactive, MrgX1 PAM inactive, RGS4 pot inactive, MrgX1 antagonist inactive and RGS4 inh inactive.
For COc1ccc(-n2c(C)cc(=O)[nH]c2=O)cc1 the results were MrgX1 agonist inactive, MrgX1 PAM inactive, RGS4 pot inactive, MrgX1 antagonist inactive and RGS4 inh inactive.
Screening CCOC(=O)c1sc(=NC(=O)c2ccccc2)n(C)c1C returned MrgX1 agonist inactive, MrgX1 PAM inactive, RGS4 pot inactive, MrgX1 antagonist inactive and RGS4 inh inactive.
CCOC(=O)c1cnc2c(C)c(Cl)ccc2c1NCCCN1CCOCC1 was read as MrgX1 agonist inactive, MrgX1 PAM 9.1*, RGS4 pot inactive, MrgX1 antagonist inactive and RGS4 inh inactive.
COc1ccc(C2CC(C(F)(F)F)n3nc(CO)c(Cl)c3N2)cc1OC (stereo not given) was read as MrgX1 agonist inactive, MrgX1 PAM inactive, RGS4 pot inactive, MrgX1 antagonist inactive and RGS4 inh inactive.
